According to publication PMC4257110 (International Journal of Nanomedicine, 2014):
Values after ≈ are worked out from the molar mass of the structure shown.

Experiments:
[1] = In vitro release of TS IIA, Sal B and PNS from PLGA NPs and of free drugs; format: physicochemical; conditions: saline containing 0.2% SDS, dialysis, 37°C; for released from NPs: PLGA NPs loaded with TS IIA, Sal B, PNS, within 72 hours; for free drug released: free drugs (control), first 6 hours
Procedure, shortened: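 Dialysis release: a sealed bag with sample dispersed in 2.0 mL saline plus 0.2% (w/v) SDS was immersed in 30 mL of the same medium at 37°C with horizontal shaking at 100 rpm. 1 mL of medium was withdrawn at set intervals and drug content measured by HPLC.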

[2] = format: physicochemical; conditions: PLGA NPs loaded with TS IIA, Sal B, PNS; PLGA L:G 50:50; RP-HPLC
Procedure, shortened: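 Free drug: a dialysis bag (8–14 kDa cutoff) holding 2 mL saline with 0.2% SDS was placed in 25 mL nanosuspension for 12 h, and the bag contents were assayed by HPLC. Total drug: 1 mL nanosuspension dissolved in acetonitrile, extracted with methanol, 0.22-μm filtered. C18 column, 25°C, acetonitrile/0.05% phosphoric acid gradient, 1.0 mL/min, 203 nm (PNS) or 280 nm (TS IIA, Sal B). EE calculated from free and total drug.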

[3] = Pharmacokinetics of TS IIA, Sal B and PNS; format: in vivo, guinea pigs; conditions: RW administration, NPs versus compound solution, not dose-normalised
Procedure, shortened: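 Guinea pigs (250–300 g; 78, two groups) received round-window dosing of loaded PLGA NPs (12.43 μg/kg TS IIA, 766.38 μg/kg Sal B, 1.05/2.08/2.31 mg/kg R1/Rg1/Rb1) or solution in ethanol/glycerol/PEG 400 2:1:2 (0.73, 8, 3.13/4.38/3.82 mg/kg); saline blank. At 0.17–36 h under anesthesia, perilymph was drawn through the RWM and plasma taken from cardiac blood. Acetic ether (TS IIA, Sal B) or methanol (PNS) extraction, HPLC; n=3.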

[4] = Maximum solubility in mixed solvents; format: physicochemical; conditions: mixed solvents (ethanol/glycerol/PEG 400 = 2:1:2), organic solvent or mixture
[5] = format: in vivo, guinea pigs
[6] = In vitro release of coumarin-6 from PLGA NPs; format: physicochemical; conditions: PBS (pH 7.4), 72 hours, 37°C
Procedure, shortened: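 A dialysis bag holding 3.0 mL nanosuspension plus 2.0 mL PBS pH 7.4 sat in 15 mL PBS pH 7.4 at 37°C, stirred at 100 rpm. At set time points 1 mL of medium was withdrawn and replaced with fresh medium, and coumarin-6 was quantified by HPLC.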

[7] = PL, guinea pigs, RW administration, NPs versus solution

salvianolic acid B [Sal B]
released from NPs [1]: 93.0% | free drug released [1]: > 79% | entrapment efficiency of the NPs [2]: 92.88%

CC(C)=CCC[C@](C)(O[C@@H]1O[C@H](CO[C@@H]2O[C@H](CO)[C@@H](O)[C@H](O)[C@H]2O)[C@@H](O)[C@H](O)[C@H]1O)[C@H]1CC[C@]2(C)[C@@H]1[C@H](O)C[C@@H]1[C@@]3(C)CC[C@H](O[C@@H]4O[C@H](CO)[C@@H](O)[C@H](O)[C@H]4O[C@@H]4O[C@H](CO)[C@@H](O)[C@H](O)[C@H]4O)C(C)(C)[C@@H]3CC[C@]12C [Rb1, ginsenoside Rb1]
AUC0–t in the PL, NPs greater compared with compound solution [3]: 7.1 fold | Cmax in the PL, NPs higher compared with compound solution [3]: 16.7 fold | released from NPs [1]: 76.0% | free drug released [1]: > 79% | entrapment efficiency of the NPs [2]: 93.56%

Cc1coc2c1C(=O)C(=O)c1c-2ccc2c1CCCC2(C)C [TS IIA, tanshinone IIA]
released from NPs [1]: 23.6% | free drug released [1]: > 79% | entrapment efficiency of the NPs [2]: 91.81% | solubility [4]: 1830 µg/mL (≈ 6.22 mM)

CC(C)=CCC[C@](C)(O[C@@H]1O[C@H](CO)[C@@H](O)[C@H](O)[C@H]1O)[C@H]1CC[C@]2(C)[C@@H]1[C@H](O)C[C@@H]1[C@@]3(C)CC[C@H](O)C(C)(C)[C@@H]3[C@@H](O[C@@H]3O[C@H](CO)[C@@H](O)[C@H](O)[C@H]3O[C@@H]3OC[C@@H](O)[C@H](O)[C@H]3O)C[C@]12C [R1, notoginsenoside R1]
AUC0–t in the PL, NPs greater compared with compound solution [3]: 4.0 fold | Cmax in the PL, NPs higher compared with compound solution [3]: 14.4 fold | released from NPs [1]: completely released | free drug released [1]: > 79% | entrapment efficiency of the NPs [2]: 37.87%

CC(C)=CCC[C@](C)(O[C@@H]1O[C@H](CO)[C@@H](O)[C@H](O)[C@H]1O)[C@H]1CC[C@]2(C)[C@@H]1[C@H](O)C[C@@H]1[C@@]3(C)CC[C@H](O)C(C)(C)[C@@H]3[C@@H](O[C@@H]3O[C@H](CO)[C@@H](O)[C@H](O)[C@H]3O)C[C@]12C [Rg1, ginsenoside Rg1]
AUC0–t in the PL, NPs greater compared with compound solution [3]: 3.1 fold | Cmax in the PL, NPs higher compared with compound solution [3]: 10.0 fold | released from NPs [1]: 76.2% | free drug released [1]: > 79% | entrapment efficiency of the NPs [2]: 44.98%

CCN(CC)c1ccc2cc(-c3nc4ccccc4s3)c(=O)oc2c1 [coumarin-6]
AUC0–t in PL, NPs higher than coumarin-6 solution [5, 7]: 4.7 fold | Cmax in PL, NPs higher than coumarin-6 solution [5, 7]: 10.9 fold | time up to which coumarin-6 was found in the PL ([5]; RW administration of coumarin-6 NPs): up to 96 hours | time after which no coumarin-6 was detected in PL ([5]; RW administration of coumarin-6 solution): 36 h | coumarin-6 detected in the plasma ([5]; plasma of several guinea pigs, RW administration of coumarin-6 NPs or solution): An infinitesimal amount | in vitro cumulative release of coumarin-6 from the NPs [6]: < 2%
